Measured values as given in ChEMBL document CHEMBL1806417, “Antiproliferative activity and QSAR studies of a series of new 4-aminomethylidene derivatives of some pyrazol-5-ones” (Bioorg Med Chem Lett, 2011).
Calls of active or inactive are those of the source. No cut-off for these calls is given here.

Legend:
MS-1 [1] = assay: Antiangiogenic activity in mouse MS1 cells assessed as inhibition tube-like structure formation at 10 uM after 12 hrs by microscopy
MDA-MB-361 [2] = assay: Antiproliferative activity against human MDA-MB-361 cells assessed as cell survival after 72 hrs by MTT assay; type: functional, cell-based; settings: MDA-MB-361, 72 h
Summary of the method: (§1)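 Monolayer cultures in RPMI-1640 with L-glutamine (3 mM), 10% heat-inactivated FBS, 25 mM Hepes, pH 7.2, and extra glucose (1.11 g/L), at 37°C and 5% CO2. Seeding was 7000 cells/well for MDA-MB-361 and 3000 cells/well for MDA-MB-453. After 24 h, five two-fold dilutions were added for 72 h. MTT readout (Ohno–Abe modification). IC50 was read from the survival-versus-concentration curve; mean ± SD of three independent experiments.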

MDA-MB-453 [3] = assay: Antiproliferative activity against human MDA-MB-453 cells assessed as cell survival after 72 hrs by MTT assay; type: functional, cell-based; settings: MDA-MB-453, 72 h
Summary of the method: as §1

MDA-MB-453 [4] = assay: Cell cycle arrest in human MDA-MB-453 cells assessed as accumulation at sub-G1 phase at 2 times IC50 after 24 hrs using propidium iodide staining by flow cytometry; type: functional, cell-based
Summary of the method: (§2)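 Cells were seeded at 3 × 10⁵ per well and treated or left untreated for 24 h. They were trypsinized and fixed overnight in ice-cold 70% ethanol at -20°C, then washed in PBS. RNase was applied at 37°C for 30 min, followed by propidium iodide for at least 30 min. DNA content and cell-cycle distribution were measured by FACScan flow cytometry on at least 10,000 cells per sample.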

MS-1 [5] = assay: Antiangiogenic activity in mouse MS1 cells assessed as inhibition tube-like structure formation at 30 uM after 12 hrs by microscopy; type: functional, cell-based
MS-1 [6] = assay: Antiangiogenic activity in mouse MS1 cells assessed as inhibition tube-like structure formation at 3 uM after 12 hrs by microscopy
MDA-MB-361 [7] = assay: Cell cycle arrest in human MDA-MB-361 cells assessed as accumulation at G1 phase at 2 times IC50 after 24 hrs using propidium iodide staining by flow cytometry (Rvb =64.36 %); type: functional
Summary of the method: as §2

MS-1 [8] = assay: Antiangiogenic activity in mouse MS1 cells assessed as inhibition tube-like structure formation at 10 uM after 12 hrs by microscopy; type: functional, cell-based
MDA-MB-361 [9] = assay: Cell cycle arrest in human MDA-MB-361 cells assessed as accumulation at sub-G1 phase at 2 times IC50 after 24 hrs using propidium iodide staining by flow cytometry (Rvb =2.21 %); type: functional
Summary of the method: as §2

MDA-MB-361 [10] = assay: Cell cycle arrest in human MDA-MB-361 cells assessed as accumulation at G2/M phase at 2 times IC50 after 24 hrs using propidium iodide staining by flow cytometry (reference value: 14.15 %); type: functional
Summary of the method: as §2

MDA-MB-361 [11] = assay: Cell cycle arrest in human MDA-MB-361 cells assessed as accumulation at S phase at 2 times IC50 after 24 hrs using propidium iodide staining by flow cytometry (Rvb =15.72 %); type: functional
Summary of the method: as §2

MS-1 [12] = assay: Antiangiogenic activity in mouse MS1 cells assessed as inhibition tube-like structure formation at 3 uM after 12 hrs by microscopy; type: functional, cell-based

SMILES	IC50 (MDA-MB-361 [2])	IC50 (MDA-MB-453 [3])	Activity (MDA-MB-453 [4])	Activity (MS-1 [5])	other results
O=C(O)[C@H](CO)N/C=C1\C(=O)N(c2ccccc2)N=C1c1ccccc1	52.8 µM	49 µM	Active		Activity (MS-1 [1]): inactive
O=C1NN=C(c2ccccc2)/C1=C/N[C@@H](CO)C(=O)O	105 µM	23.7 µM		Active	
O=C1NN=C(c2ccccc2)/C1=C/N[C@@H](Cc1ccc(O)cc1)C(=O)O	61.1 µM	29.8 µM			Activity (MS-1 [1]): inactive
O=C(O)[C@@H](Cc1ccccc1)N/C=C1\C(=O)N(c2ccccc2)N=C1c1ccccc1	11.9 µM	9.66 µM	Active		Activity (MS-1 [6]): inactive
O=C1/C(=C\Nc2cc[nH]n2)C(c2ccccc2)=NN1c1ccccc1	51 µM	34.7 µM	Active		Activity (MDA-MB-361 [7]): 47.94%; Activity (MS-1 [8]): Active; Activity (MDA-MB-361 [9]): 21.55%; Activity (MDA-MB-361 [10]): 15.58%; Activity (MDA-MB-361 [11]): 7.81%
O=C1NN=C(c2ccccc2)/C1=C/N[C@@H](Cc1ccccc1)C(=O)O	67 µM	94.8 µM			Activity (MS-1 [1]): inactive
CSC[C@H](N/C=C1\C(=O)N(c2ccccc2)N=C1c1ccccc1)C(=O)O	14.2 µM	9.46 µM	Active		Activity (MS-1 [6]): inactive
O=C1NN=C(c2ccccc2)/C1=C/N[C@@H](Cc1c[nH]cn1)C(=O)O	113 µM	73.9 µM		Active	
CSC[C@H](N/C=C1\C(=O)NN=C1c1ccccc1)C(=O)O	97.4 µM	105 µM		Active	
CSCC[C@H](N/C=C1\C(=O)N(c2ccccc2)N=C1c1ccccc1)C(=O)O	12.5 µM	9.43 µM	Active		Activity (MS-1 [6]): inactive
O=C(O)[C@H](Cc1c[nH]cn1)N/C=C1\C(=O)N(c2ccccc2)N=C1c1ccccc1	87.2 µM	71.1 µM	Active	inactive	
O=C(O)[C@H](Cc1ccc(O)cc1)N/C=C1\C(=O)N(c2ccccc2)N=C1c1ccccc1	24.8 µM	10.9 µM	Active		Activity (MS-1 [6]): inactive
O=C(O)[C@H](Cc1c[nH]c2ccccc12)N/C=C1\C(=O)N(c2ccccc2)N=C1c1ccccc1	33.9 µM	9.75 µM	Active		Activity (MS-1 [1]): inactive
O=C1NN=C(c2ccccc2)/C1=C/Nc1cc[nH]n1	95.3 µM	74.9 µM		inactive	
O=C1NN=C(c2ccccc2)/C1=C/Nc1cc(-c2ccccc2)[nH]n1	42.7 µM	11.5 µM			Activity (MS-1 [1]): inactive
O=C1/C(=C\Nc2cc(-c3ccccc3)[nH]n2)C(c2ccccc2)=NN1c1ccccc1	12.2 µM	8.75 µM	Active		Activity (MS-1 [12]): Active
Cc1cc(N/C=C2\C(=O)NN=C2c2ccccc2)n[nH]1	96 µM	93 µM		Active	
Cc1cc(N/C=C2\C(=O)N(c3ccccc3)N=C2c2ccccc2)n[nH]1	9.98 µM	10.2 µM	Active		Activity (MDA-MB-361 [7]): 46.79%; Activity (MDA-MB-361 [9]): 19.43%; Activity (MS-1 [12]): Active; Activity (MDA-MB-361 [10]): 14.12%; Activity (MDA-MB-361 [11]): 11.64%
O=C(O)[C@H](Cc1ccccc1)N/C=C1\C(=O)N(c2ccccc2)N=C1c1ccccc1	11.5 µM	10.4 µM	Active		Activity (MS-1 [12]): Active
O=C1/C(=C\Nc2cc(-c3ccco3)[nH]n2)C(c2ccccc2)=NN1c1ccccc1	13.4 µM	12.4 µM	Active		Activity (MDA-MB-361 [7]): 51.38%; Activity (MDA-MB-361 [9]): 21.95%; Activity (MS-1 [12]): Active; Activity (MDA-MB-361 [10]): 13.9%; Activity (MDA-MB-361 [11]): 7.33%
CCOC(=O)c1c[nH]nc1N/C=C1\C(=O)N(c2ccccc2)N=C1c1ccccc1	24.7 µM	19.4 µM	Active		Activity (MS-1 [6]): inactive
O=C1NN=C(c2ccccc2)/C1=C/Nc1cc(-c2ccco2)[nH]n1	63.7 µM	20.9 µM			Activity (MS-1 [1]): inactive
CCOC(=O)c1c[nH]nc1N/C=C1\C(=O)NN=C1c1ccccc1	121 µM	74.6 µM			Activity (MS-1 [6]): inactive
CSCC[C@H](N/C=C1\C(=O)NN=C1c1ccccc1)C(=O)O	105 µM	42.1 µM		Active	
O=C1NN=C(c2ccccc2)/C1=C/N[C@@H](Cc1c[nH]c2ccccc12)C(=O)O	93.6 µM	41.7 µM		Active	
